# Assay results published in ChEMBL document CHEMBL1123102, “Synthesis and anthelmintic activity of 5(6)-(benzimidazol-2-ylcarbamoyl) and (4-substituted piperazin-1-yl)benzimidazoles” (1985).
# Experiments:
# [1] = tested on: Rattus norvegicus; experiment: Antifilarial activity evaluated as (percent reduction of microfilariae) against Litomosoides carinii in Coton rat, at a dose (6 mg/kg X 5) administered intraperitoneally; assay type: functional
# In short: (§1)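 Cotton rats (Sigmodon hispidus) infected with L. carinii by vector mite (Liponyssus bacoti) transmission. Animals with ≥250 microfilariae per 5 µL blood after prepatency were used, 3–4 per experiment. Drug was given i.p. in water or Tween 80 suspension daily for 5 days. Blood smears were read weekly up to 6 weeks. Adult worms were examined at sacrifice on day 42.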
# [2] = tested on: Rattus norvegicus; experiment: Antifilarial activity evaluated as (percent death of adult worms on a day 42) against Litomosoides carinii in Coton rat, at a dose (6 mg/kg X 5) administered intraperitoneally; Nil; assay type: functional, organism-based
# In short: (§2)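 Cotton rats (Sigmodon hispidus) were infected with L. carinii through the vector Liponyssus bacoti. At the end of the prepatent period, animals with at least 250 microfilariae per blood sample were selected, 3–4 per experiment. Drug in water or Tween 80 suspension was given ip daily for 5 days. Blood smears were taken weekly up to 6 weeks. On day 42, animals were killed and the condition of adult male and female worms assessed.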
# [3] = tested on: Rattus norvegicus; experiment: Antifilarial activity evaluated as (persistance of microfilaricidal effect)against Litomosoides carinii in Coton rat, at a dose (6 mg/kg X 5)administered intraperitoneally; assay type: functional; in short: as §1
# [4] = tested on: Rattus norvegicus; experiment: Antifilarial activity evaluated as (percent death of adult worms on day 42) against Litomosoides carinii in Coton rat, at a dose (30 mg/kg X 5) administered intraperitoneally; assay type: functional; in short: as §2
# [5] = tested on: Rattus norvegicus; experiment: Antitapeworm activity evaluated as reduction of worms with scolices against Hymenolepis nana in rat ( dose 250 mg/kg X 3) administered orally; assay type: functional; conditions: route oral
# In short: (§3)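 Newly weaned male albino rats (Freiburg strain, 25–30 g) were infected orally with 200 viable H. nana ova. Those passing eggs on day 17 were treated orally, 3–5 per group, three daily doses after a 5–6 h fast. Rats were fasted again on day 3 of treatment and sacrificed. Worms with scolices and worm-free animals were scored.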
# [6] = tested on: Rattus norvegicus; experiment: Antifilarial activity evaluated as (persistance of microfilaricidal effect) against Litomosoides carinii in Coton rat, at a dose (30 mg/kg X 5) administered intraperitoneally; assay type: functional; in short: as §1
# [7] = tested on: Rattus norvegicus; experiment: Antitapeworm activity evaluated as(percent animal freed of worms) against Hymenolepis nana in rat (dose 250 mg/kg X 3)administered orally; assay type: functional; conditions: route oral; in short: as §3
# [8] = tested on: Rattus norvegicus; experiment: Antifilarial activity evaluated as (percent reduction of microfilariae) against Litomosoides carinii in Coton rat, at a dose (30 mg/kg X 5) administered intraperitoneally; assay type: functional; in short: as §1
# [9] = tested on: Rattus norvegicus; experiment: Antitapeworm activity evaluated as(percent animal freed of worms) against Hymenolepis nana in rat (dose 50 mg/kg X 3)administered orally; assay type: functional; conditions: route oral; in short: as §3
# [10] = tested on: Rattus norvegicus; experiment: Antitapeworm activity evaluated as(percent animal freed of worms) against Hymenolepis nana in rat ( dose 250 mg/kg X 3)administered orally; assay type: functional; conditions: route oral; in short: as §3
# [11] = tested on: Rattus norvegicus; experiment: Antitapeworm activity evaluated as reduction of worms with scolices against Hymenolepis nana in rat (dose 250 mg/kg X 3) administered orally; assay type: functional; conditions: route oral; in short: as §3
# [12] = tested on: Rattus norvegicus; experiment: Antitapeworm activity evaluated as (percent animal freed of worms) against Hymenolepis nana in rat (dose 100 mg/kg X 3)administered orally; assay type: functional; conditions: route oral; in short: as §3
# [13] = tested on: Rattus norvegicus; experiment: Antitapeworm activity evaluated as reduction of worms with scolices against Hymenolepis nana in rat (dose 50 mg/kg X 3)administered orally; assay type: functional; conditions: route oral; in short: as §3
# [14] = tested on: Rattus norvegicus; experiment: Antitapeworm activity evaluated as reduction of worms with scolices against Hymenolepis nana in rat (dose 100 mg/kg X 3)administered orally; assay type: functional; conditions: route oral; in short: as §3
# [15] = tested on: Rattus norvegicus; experiment: Antifilarial activity evaluated as (percent death of adult worms on day 42) against Litomosoides carinii in Cotton rat, at a dose (30 mg/kg X 5) administered intraperitoneally; assay type: functional; in short: as §2
# [16] = tested on: Rattus norvegicus; experiment: Antifilarial activity evaluated as (persistance of microfilaricidal effect)against Litomosoides carinii in Cotton rat, at a dose (30 mg/kg X 5) administered intraperitoneally; assay type: functional; in short: as §1
# [17] = tested on: Rattus norvegicus; experiment: Antitapeworm activity evaluated as reduction of worms with scolices against Hymenolepis nana in rat ( dose 250 mg/kg X3 )administered orally; assay type: functional; conditions: route oral; in short: as §3
# [18] = tested on: Rattus norvegicus; experiment: Antitapeworm activity evaluated as(percent animal freed of worms) against Hymenolepis nana in rat (dose 400 mg/kg X 3)administered orally; assay type: functional; conditions: route oral; in short: as §3
# [19] = tested on: Rattus norvegicus; experiment: Antitapeworm activity evaluated as reduction of worms with scolices against Hymenolepis nana in rat ( dose 400 mg/kg X 3) administered orally; assay type: functional; conditions: route oral; in short: as §3
smiles,measurement,setting,value
CCN(CC)C(=O)N1CCN(C)CC1 [DIETHYLCARBAMAZINE],Removal,[1],>95%
same,Death,[2],Nil
same,Activity,[3],7
CCN(CC)C(=O)N1CCN(c2ccc3[nH]c(NC(=O)OC)nc3c2)CC1,Death,[4],100%
same,Reduction,[5],100%
same,Activity,[6],42
same,Reduction,[7],100%
same,Removal,[8],>95%
COC(=O)Nc1nc2cc(N3CCN(C(=O)c4ccccc4)CC3)ccc2[nH]1,Reduction,[9],85%
same,Reduction,[10],100%
same,Reduction,[11],100%
same,Reduction,[12],100%
same,Reduction,[13],100%
same,Reduction,[14],100%
COC(=O)Nc1nc2cc(N3CCN(C(=O)c4ccco4)CC3)ccc2[nH]1,Death,[15],90%
same,Activity,[16],42
same,Reduction,[7],100%
same,Removal,[8],>90%
same,Reduction,[17],100%
COC(=O)Nc1nc2cc(C(=O)c3ccccc3)ccc2[nH]1 [MEBENDAZOLE],Reduction,[18],0%
same,Reduction,[19],0%
